Screens from PubChem BioAssay.
The list is not random: actives were taken first. Their share in the collection is about 3.7%.
MC4R antag cAMP: MC4R antagonists of cAMP signaling, primary screen, cell-based, TR-FRET, antagonist arm of biased-ligand search. Melanocortin receptor 4 (Homo sapiens), P32245. MC4R-expressing cells, MTII-stimulated cAMP, LANCE TR-FRET. inhibition, % at 6.5 µM. actives 0.48% (n = 360,000). AID 540295, 2011;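 active means inhibition above its plate's cutoff, the mean of tested wells on that plate plus 3 SD, cut at about 29% in these data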;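 further: 0% = Melanotan II alone and 100% = Melanotan II plus saturating MCL0020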
Target sequence (P32245 whole entry, looked up): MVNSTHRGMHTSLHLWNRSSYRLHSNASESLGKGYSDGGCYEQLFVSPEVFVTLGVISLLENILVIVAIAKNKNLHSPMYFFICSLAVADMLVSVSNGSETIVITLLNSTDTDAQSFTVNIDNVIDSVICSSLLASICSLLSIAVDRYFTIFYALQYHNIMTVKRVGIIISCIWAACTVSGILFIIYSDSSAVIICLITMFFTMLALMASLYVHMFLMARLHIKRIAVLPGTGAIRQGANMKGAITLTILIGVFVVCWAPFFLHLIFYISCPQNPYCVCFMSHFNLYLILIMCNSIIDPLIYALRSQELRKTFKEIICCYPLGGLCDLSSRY
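Assay system: human MC4R-expressing U2OS cells; reagent: Melanotan II stimulation of cells; dosing: 6.5 µM single dose; timing: compound 30 min, challenge 1 h, detection 1 h; signal: TR-FRET cAMP assay; replicates: one well per compound, no replicates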
MC4R ag barr: MC4R agonists recruiting beta-arrestin, primary screen, cell-based, luminescence, agonist arm of biased-ligand search; Melanocortin receptor 4 (Homo sapiens), P32245; U2OS MC4R beta-arrestin complementation; percent of melanotan II response, DMSO zero; activation, % at 8.9 µM; actives 0.98% (n = 360,000); AID 540308, 2011;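 active means activation above a per-plate cutoff, the mean activation of sample wells on that plate plus 3 SD, cut at about 8% in these data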
Myeloid diff MLP: induction of myeloid progenitor differentiation, primary screen, cell-based, flow cytometry, MLPCN library | actives 1% (n = 360,000) | ER-HoxA9 myeloid progenitors, lysozyme-GFP differentiation | AID 624256, 2012 | calls only at 10 µM;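 active means normalized GFP-positive differentiation at or above the plate's own cutoff, the solvent-only control mean plus 3 SD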;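 further: cells exposed to compound for four days before flow analysis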
EBI2 block: EBI2 receptor antagonists, beta-arrestin recruitment, primary screen, cell-based, luminescence, 7a,25-OHC stimulation, uHTS; G-protein coupled receptor 183 (Homo sapiens), P32249; 7a,25-OHC stimulated; inhibition, % at 5 µM; actives 0.81% (n = 360,000); in the data active means inhibition above about 38%;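 further: enzyme fragment complementation signal reports receptor beta-arrestin coupling in cells; 0% = agonist plus DMSO wells and 100% = wells without agonist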
Granule exo inh: LAMP-1 surface exposure blockers, TALL-104 cells – cell-based, flow cytometry, MLPCN library, primary screen | TALL-104 LAMP-1 surface exposure; cells stimulated with thapsigargin and PMA | inhibition, % at 10 µM | actives 0.66% (n = 360,000) | AID 651702, 2012;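 active means inhibition above about 55%, limit read from the data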
MC4R barr ag: MC4R beta-arrestin agonists, retest, confirmation, cell-based, luminescence, U2OS; shares compounds with MC4R ag barr; U2OS MC4R beta-arrestin recruitment; scaled DMSO 0%, Melanotan II 100%; activation, % at 8.9 µM; actives 31% (n = 2,400); AID 602192, 2012;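 active means mean activation across replicates above the hit cutoff set in the earlier primary screen, cut at about 8% in these data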
MOR-DOR barr ag: agonists of MOR-DOR heterodimerization, counter-screen for MC4R biased agonist project, cell-based, luminescence; shares compounds with MC4R ag barr; actives 5.8% (n = 2,400); U2OS PathHunter beta-arrestin, beta-gal luminescence; percent of deltorphin B response, DMSO zero; activation, % at 9.2 µM;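 active means mean activation across replicates exceeds the hit threshold derived in the earlier primary screen, cut at about 18% in these data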;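 further: 100% = deltorphin B at 0.9 µM final and 0% = DMSO alone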
Myeloid diff CP1: inducers of myeloid progenitor differentiation, confirmation, cell-based, GFP/Mac1 flow cytometry, cherry pick 01; shares compounds with Myeloid diff MLP; ER-HoxA9 myeloid progenitors, GFP/Mac1 double-positive flow; calls only; actives 2% (n = 2,300); AID 651706, 2012;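 active means share of green or green-and-red cells above 9 and 9% in run 1 or 4 and 3% in run 2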
GFP autofluor: flagged as fluorescent in myeloid differentiation counter-screen. shares compounds with Myeloid diff MLP. ER-HoxA9 myeloid progenitors, no estrogen, GFP autofluorescence flow cytometry; vehicle wells 0%, positive control 100%. fluorescence response, % (no concentration beside the values). actives 7.4% (n = 2,300);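 active means over 5% cells positive for green fluorescent reporter, or over 2% positive for both it and APC stain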;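 further: range taken on the double positive population between DMSO and positive control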
Active calls of the source: *.

How did C/C=C(\C)C(=O)N[C@@H](c1ccccc1)[C@@H](O)C(=O)O[C@H]1C[C@@]2(O)[C@@H](OC(=O)c3ccccc3)C3[C@](C)(C(=O)[C@H](O)C(=C1C)C2(C)C)[C@@H](O)C[C@H]1OC[C@@]31OC(C)=O (stereo not given in full) do in these assays?
MC4R antag cAMP: 0; MC4R ag barr: 1; Myeloid diff MLP: inactive; EBI2 block: -5; Granule exo inh: -2

What do the screens show for `O=c1[nH]c(=O)n(CCc2ccccc2)c(O)c1C=NCCN1CCNCC1`?
MC4R antag cAMP: 7; MC4R ag barr: 0; Myeloid diff MLP: inactive; EBI2 block: 6; Granule exo inh: 8

How did Cc1cc(C)cc(N2C(=O)NC(=O)/C(=C\c3cccn3-c3ccc(Cl)cc3)C2=O)c1 do in these assays?
MC4R antag cAMP: 5; MC4R ag barr: 4; Myeloid diff MLP: inactive; EBI2 block: -6; Granule exo inh: 44; Myeloid diff CP1: inactive; GFP autofluor: 0

Results for CCCCCCC(=O)N/N=C/c1c(O)n(C(C)CC)c(=S)[nH]c1=O (stereo not given) ?
MC4R antag cAMP: 6; MC4R ag barr: -3; Myeloid diff MLP: inactive; EBI2 block: 2; Granule exo inh: -17; Myeloid diff CP1: inactive; GFP autofluor: 0

Results for NC(N)=N/N=C/c1cn(-c2ccccc2)nc1-c1cccs1 ?
MC4R antag cAMP: -4; MC4R ag barr: 12*; Myeloid diff MLP: inactive; EBI2 block: -16; Granule exo inh: 5; MC4R barr ag: 19*; MOR-DOR barr ag: 24*

Results for CCOc1cc(CNCCc2c[nH]c3ccccc23)cc(Cl)c1OCC ?
MC4R antag cAMP: 5; MC4R ag barr: 15*; Myeloid diff MLP: inactive; EBI2 block: -10; Granule exo inh: 8; MC4R barr ag: 17*; MOR-DOR barr ag: 8

Results for CC12CCC3C(CC=C4CC(O)CCC43C)C1C/C(=C\c1ccccc1F)C2=O (stereo not given) ?
MC4R antag cAMP: 7; MC4R ag barr: 27*; Myeloid diff MLP: inactive; EBI2 block: 8; Granule exo inh: 5; MC4R barr ag: 25*; MOR-DOR barr ag: 4

Results for N#Cc1ccc(OCC(=O)N2CCN(Cc3ccc4c(c3)OCO4)CC2)cc1 ?
MC4R antag cAMP: 8; MC4R ag barr: 0; Myeloid diff MLP: inactive; EBI2 block: 35; Granule exo inh: 6

What do the screens show for `CCCCCCC(=O)N/N=C/c1c(O)n(C2CC2)c(=S)[nH]c1=O`?
MC4R antag cAMP: -4; MC4R ag barr: 0; Myeloid diff MLP: inactive; EBI2 block: 15; Granule exo inh: 0

Results for O=C(NCC(c1cccnc1)N1CCN(c2ccc(F)cc2)CC1)Oc1ccccc1 (stereo not given) ?
MC4R antag cAMP: 0; MC4R ag barr: -1; Myeloid diff MLP: inactive; EBI2 block: 5; Granule exo inh: 2; Myeloid diff CP1: inactive; GFP autofluor: 2

Results for C[C@H]1CN([C@@H](C)CO)C(=O)CCCn2nncc2CO[C@H]1CN(C)C(=O)Oc1ccc2ccccc2c1 ?
MC4R antag cAMP: 6; MC4R ag barr: -1; Myeloid diff MLP: inactive; EBI2 block: -5; Granule exo inh: -6

What do the screens show for `Clc1ccc(C[n+]2c(-c3ccccc3)cc(-c3ccccc3)cc2-c2ccccc2)cc1`?
MC4R antag cAMP: -4; MC4R ag barr: 16*; Myeloid diff MLP: inactive; EBI2 block: -1; Granule exo inh: 24; MC4R barr ag: 20*; MOR-DOR barr ag: 7

How did COc1ccccc1-c1cc(NC(C)=O)c2ncc(-c3ccccc3)n2c1 do in these assays?
MC4R antag cAMP: 13; MC4R ag barr: 16*; Myeloid diff MLP: inactive; EBI2 block: 20; Granule exo inh: 54; MC4R barr ag: 18*; MOR-DOR barr ag: 3

What do the screens show for `COC(=O)[C@@]1(Sc2ccc(C)cc2)CC(=O)N(P(=O)(OC)OC)[C@@H]1c1ccccc1`?
Myeloid diff MLP: inactive; EBI2 block: 12; Granule exo inh: -5

Results for O=c1c2ccccc2nc(Cc2cccc([N+](=O)[O-])c2)n1-c1ccc(O)cc1 ?
MC4R antag cAMP: 5; MC4R ag barr: 0; Myeloid diff MLP: inactive; EBI2 block: 4; Granule exo inh: 22

What do the screens show for `CC(C)NS(=O)(=O)c1ccc(OCC(=O)N2CCN(Cc3ccccc3)CC2)cc1`?
MC4R antag cAMP: 13; MC4R ag barr: 0; Myeloid diff MLP: inactive; EBI2 block: 5; Granule exo inh: -3

Results for N[C@@H](Cc1c[nH]c2ccccc12)c1nnc(SCc2ccc(Cl)cc2)o1 ?
MC4R antag cAMP: -3; MC4R ag barr: 10*; Myeloid diff MLP: inactive; EBI2 block: -5; Granule exo inh: -6; MC4R barr ag: 4; MOR-DOR barr ag: 6

Results for N[C@@H](Cc1c[nH]c2ccccc12)c1nnc(SCc2ccccc2)o1 ?
MC4R antag cAMP: 0; MC4R ag barr: 0; Myeloid diff MLP: inactive; EBI2 block: -7; Granule exo inh: -4

How did Nc1cccc(SC2CC(=O)N(c3ccc(Cl)cc3C(=O)c3ccccc3)C2=O)c1 (stereo not given) do in these assays?
MC4R antag cAMP: -5; MC4R ag barr: 9.7*; Myeloid diff MLP: inactive; EBI2 block: 7; Granule exo inh: 14; MC4R barr ag: 4; MOR-DOR barr ag: 9

How did Cc1cccc(OCCn2cccc2/C=C2/C(=O)NC(=O)N(Cc3ccco3)C2=O)c1 do in these assays?
MC4R antag cAMP: -12; MC4R ag barr: -1; Myeloid diff MLP: inactive; EBI2 block: 3; Granule exo inh: 25
